The structures appear in SMILES notation. Bounds are passed on as bounds.

One assay relates to Plasmodium falciparum. Nature of the assay: Antiplasmodial activity against trophozoite-stage of Plasmodium falciparum 3D7 after 48 hrs by FACS analysis. In kind it is functional, organism-based. Particulars: 3D7, 48 h. In outline:
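Synchronous late-trophozoite 3D7 cultures at 1% parasitemia and 2% hematocrit with 0.5% DMSO, exposed to inhibitor from 10 μM down to 0.31 μM for a 48 h cycle at 37 °C. Aliquots stained with diluted hydroethidine for 20 min at 37 °C, then parasitemia read by flow cytometry. Untreated parasites and uninfected RBCs served as controls. EC50 from nonlinear regression, triplicate wells.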

Assay [1] addresses T1, Glycylpeptide N-tetradecanoyltransferase 1 (Homo sapiens, UniProt P30419).
T1 sequence (P30419 whole entry): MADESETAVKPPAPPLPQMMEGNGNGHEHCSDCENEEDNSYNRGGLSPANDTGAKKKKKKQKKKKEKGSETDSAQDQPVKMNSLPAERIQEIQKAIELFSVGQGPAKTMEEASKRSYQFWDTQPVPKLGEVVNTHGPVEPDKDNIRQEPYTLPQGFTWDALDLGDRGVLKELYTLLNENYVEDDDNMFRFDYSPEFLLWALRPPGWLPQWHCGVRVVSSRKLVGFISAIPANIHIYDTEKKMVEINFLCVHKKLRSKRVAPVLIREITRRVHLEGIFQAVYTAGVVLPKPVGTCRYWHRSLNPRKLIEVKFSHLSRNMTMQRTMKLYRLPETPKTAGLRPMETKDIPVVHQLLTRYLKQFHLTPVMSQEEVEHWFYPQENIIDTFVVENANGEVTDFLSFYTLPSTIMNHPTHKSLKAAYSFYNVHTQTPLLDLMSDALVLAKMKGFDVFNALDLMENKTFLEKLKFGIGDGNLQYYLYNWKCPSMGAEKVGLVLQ
As to the kind of experiment: Inhibition of human N-myristoyltransferase using [3H]-myristoyl-CoA and GLYVSRLFNRLFQKK(Biotin)-NH2 as substrate after 30 mins scintillation proximity assay. Background: SPA uses beads or plates that emit light when radiolabelled molecules are held near them.

In assay [2] the target is T2, Glycylpeptide N-tetradecanoyltransferase (Plasmodium falciparum (isolate 3D7), UniProt Q8ILW6).
T2 sequence (Q8ILW6 whole entry): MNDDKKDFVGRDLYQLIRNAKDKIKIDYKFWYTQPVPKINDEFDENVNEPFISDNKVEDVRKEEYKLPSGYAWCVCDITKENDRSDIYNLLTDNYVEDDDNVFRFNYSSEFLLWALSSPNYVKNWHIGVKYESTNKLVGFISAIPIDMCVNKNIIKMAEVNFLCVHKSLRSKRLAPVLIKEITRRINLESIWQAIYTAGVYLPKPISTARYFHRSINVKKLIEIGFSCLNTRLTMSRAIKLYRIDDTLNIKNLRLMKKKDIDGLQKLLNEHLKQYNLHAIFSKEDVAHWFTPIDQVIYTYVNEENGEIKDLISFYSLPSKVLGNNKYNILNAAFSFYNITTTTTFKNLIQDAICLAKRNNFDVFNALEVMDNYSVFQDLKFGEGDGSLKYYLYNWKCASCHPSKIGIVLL
Nature of the assay: Inhibition of Plasmodium falciparum N-myristoyltransferase using [3H]-myristoyl-CoA and GLYVSRLFNRLFQKK(Biotin)-NH2 as substrate after 30 mins scintillation proximity assay.

Assay [3] is described as follows: Selectivity index, ratio of IC50 for human N-myristoyltransferase to IC50 for Plasmodium falciparum N-myristoyltransferase. In outline:
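Buffer was 30 mM Tris pH 7.4 with 4% DMSO; 30 min at 37 °C. Reaction stopped with streptavidin beads at pH 4. […] Ratio is IC50(HsNMT1)/IC50(PfNMT).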

In assay [4] the target is Glycylpeptide N-tetradecanoyltransferase (Plasmodium vivax (strain Salvador I), UniProt A5K1A2, Y211A). Nature of the assay: Inhibition of Plasmodium vivax […] N-myristoyltransferase Y211A mutant using [3H]-myristoyl-CoA and GLYVSRLFNRLFQKK(Biotin)-NH2 as substrate after 30 mins scintillation proximity assay. The essentials: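 Purified NMT per 100 µL well: PfNMT 9.4 ng, PvNMT 4.8 ng, PvNMT Y211A 19.2 ng. Each well also held 62.5 nM [3H]-myristoyl-CoA and 500 nM biotinylated peptide in pH 7.4 Tris buffer with 4% DMSO. Incubation ran 30 min at 37°C. Reactions were stopped with streptavidin beads at pH 4 and counted after overnight settling. Inhibitor ranged 500 µM–2 nM. IC50 came from nonlinear regression, in duplicate.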
Chain of Glycylpeptide N-tetradecanoyltransferase (Plasmodium vivax (strain Salvador I), UniProt A5K1A2, Y211A) (A5K1A2 whole entry Y211A): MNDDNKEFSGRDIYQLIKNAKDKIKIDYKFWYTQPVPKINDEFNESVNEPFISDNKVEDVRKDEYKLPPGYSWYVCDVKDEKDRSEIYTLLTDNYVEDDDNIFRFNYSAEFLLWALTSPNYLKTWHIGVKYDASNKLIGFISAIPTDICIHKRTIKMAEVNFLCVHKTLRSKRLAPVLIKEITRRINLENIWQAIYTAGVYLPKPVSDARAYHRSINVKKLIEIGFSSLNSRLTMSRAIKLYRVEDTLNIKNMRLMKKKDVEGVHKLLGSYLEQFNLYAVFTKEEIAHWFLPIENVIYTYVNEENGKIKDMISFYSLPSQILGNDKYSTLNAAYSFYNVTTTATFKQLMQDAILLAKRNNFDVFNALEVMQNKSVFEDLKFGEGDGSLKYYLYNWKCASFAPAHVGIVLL

Assay [5] in a line: Inhibition of Plasmodium vivax wild type N-myristoyltransferase using [3H]-myristoyl-CoA and GLYVSRLFNRLFQKK(Biotin)-NH2 as substrate after 30 mins scintillation proximity assay.
Assay [6] addresses Glycylpeptide N-tetradecanoyltransferase 1 (Homo sapiens, UniProt P30419, Y296A). Nature of the assay: Inhibition of human N-myristoyltransferase Y296A mutant using [3H]-myristoyl-CoA and GLYVSRLFNRLFQKK(Biotin)-NH2 as substrate after 30 mins scintillation proximity assay.

Chain of Glycylpeptide N-tetradecanoyltransferase 1 (Homo sapiens, UniProt P30419, Y296A) (P30419 whole entry Y296A): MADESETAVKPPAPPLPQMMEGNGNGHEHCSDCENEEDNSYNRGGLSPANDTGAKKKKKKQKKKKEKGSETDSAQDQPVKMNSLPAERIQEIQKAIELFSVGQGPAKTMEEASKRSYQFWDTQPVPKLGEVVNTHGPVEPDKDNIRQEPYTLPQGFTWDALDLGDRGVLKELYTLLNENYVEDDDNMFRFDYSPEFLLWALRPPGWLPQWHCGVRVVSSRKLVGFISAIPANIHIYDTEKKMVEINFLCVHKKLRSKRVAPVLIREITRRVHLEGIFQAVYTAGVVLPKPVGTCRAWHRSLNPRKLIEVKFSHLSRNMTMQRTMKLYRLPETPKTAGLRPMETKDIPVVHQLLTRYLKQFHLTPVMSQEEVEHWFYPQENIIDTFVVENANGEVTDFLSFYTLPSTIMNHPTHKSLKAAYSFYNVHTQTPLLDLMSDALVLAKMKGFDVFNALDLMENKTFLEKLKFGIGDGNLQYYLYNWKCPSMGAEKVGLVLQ

In general, EC50 refers to the concentration giving half of the maximal effect. As a reminder, the IC50 is the concentration that inhibits the measured activity by half. Higher therefore signals weaker potency. Molecule `CCOC(=O)c1oc2cccc(OC3CCNCC3)c2c1C` came in with an EC50 in the assay on Plasmodium falciparum of 15 µM. Moreover, the IC50 was greater than 200 µM in assay [1] and 16.5 µM in assay [2].

Regarding `c1ccc(CSc2cc3c(OC4CCNCC4)cccc3o2)cc1`, the IC50 in assay [2] is 38.2 µM.

Consider `Cc1c(COc2ccccc2)oc2cccc(OC3CCNCC3)c12`, for which the Ratio IC50 in assay [3] was greater than 16. Half-maximal inhibition in assay [2] (IC50) was put at 6.6 µM.

In the case of `Cc1c(/C=C\c2ccccc2)oc2cccc(OC3CCNCC3)c12`, the IC50 in assay [2] worked out at 72 µM.

For `Cc1c(-c2nc(-c3ccccc3)no2)oc2cccc(OC3CCNCC3)c12`, the Ratio IC50 in assay [3] is greater than 12. The molecule also registered an IC50 in assay [2] of 17.9 µM.

Turning to `Cc1c(C(=O)Nc2ccccc2)oc2cccc(OC3CCNCC3)c12`, the Ratio IC50 in assay [3] was greater than 10. In the assay on Plasmodium falciparum, this molecule came in with an EC50 of 5.3 µM. Moreover, in assay [2], 28.8 µM corresponded to half-maximal inhibition (IC50).

As to `Cc1c(CCc2ccccc2)oc2cccc(OC3CCNCC3)c12`, in assay [2], half-maximal inhibition (IC50) was put at 131 µM.

Take `Cc1c(C(=O)c2ccccc2)oc2cccc(OC3CCNCC3)c12`: the Ratio IC50 in assay [3] was greater than 5. This molecule also returned a concentration for a half-maximal effect (EC50) in the assay with Plasmodium falciparum of 5.3 µM. Moreover, the IC50 in assay [2] is 22 µM.

On to `Cc1c(C(=O)NC2CCCCC2)oc2cccc(OC3CCNCC3)c12`, for which the IC50 in assay [2] was greater than 100 µM.

The molecule `Cc1c(C(=O)OCCCc2ccccc2)oc2cccc(OC3CCNCC3)c12` had an IC50 in assay [2] of 36.2 µM.

Consider `Cc1c(C(=O)NCc2cccc3ccccc23)oc2cccc(OC3CCNCC3)c12`, for which, in assay [3], the Ratio IC50 is 28. The EC50 with Plasmodium falciparum was 2.4 µM.

On to `Cc1c(COCc2ccccc2)oc2cccc(OC3CCNCC3)c12`, for which the Ratio IC50 in assay [3] turned out to be 14. In the assay with Plasmodium falciparum, this molecule displayed an EC50 of 4.5 µM. The molecule also came in with an IC50 in assay [2] of 7.1 µM.

On to `Cc1c(C(=O)Oc2ccccc2)oc2cccc(OC3CCNCC3)c12`, for which the Ratio IC50 in assay [3] was greater than 20. The EC50 in the assay with Plasmodium falciparum was found to be 10 µM. In assay [2], this molecule returned an IC50 of 24.4 µM.

`Cc1c(C(=O)OCc2cccc3ccccc23)oc2cccc(OC3CCNCC3)c12`: half-maximal inhibition in assay [2] (IC50) required 1.4 µM.

On to `CCCCc1c(C)nc2ccc(OC)cc2c1SCCC#N`, for which the figures for the half-maximal inhibitory concentration (IC50) in assay [4] and in assay [5] were 150 µM and 32.7 µM, respectively.

In assay [2], `Cc1c(C(=O)NCc2ccccc2)oc2cccc(OC3CCNCC3)c12` came in with an IC50 of 13 µM.

In assay [2], `Cc1c(C(=O)OCC2CCCCC2)oc2cccc(OC3CCNCC3)c12` had an IC50 of 9.7 µM.

On to `Cc1c(-c2nc(Cc3ccccc3)no2)oc2cccc(OC3CCNCC3)c12`, for which the results for the IC50 in assay [4] and in assay [5] were 16.6 µM and 6.2 µM, respectively. This molecule also returned an EC50 in the assay on Plasmodium falciparum of 2.1 µM.

Take `Cc1c(/C=C/c2ccccc2)oc2cccc(OC3CCNCC3)c12`: in assay [3], the Ratio IC50 was greater than 10. For the same molecule, in assay [2], the IC50 is 26.1 µM.

In assay [2], `O=S(=O)(Cc1ccccc1)c1cc2c(OC3CCNCC3)cccc2o1` returned an IC50 greater than 200 µM.

Consider `CCOC(=O)c1oc2cccc(OCCCNCc3cccnc3)c2c1C`, for which the results for the IC50 in assay [1] and in assay [2] were greater than 1000 µM and 51 µM, respectively.

`Cc1c(C(=O)OCc2ccccc2)oc2cccc(OC3CCNCC3)c12`: the Ratio IC50 in assay [3] was greater than 400. In the assay with Plasmodium falciparum, this molecule returned an EC50 of 1.2 µM. The IC50 was greater than 100 µM in assay [1] and 0.27 µM in assay [2].

In assay [2], `Cc1c(C(=O)NC(C)C)oc2cccc(OC3CCNCC3)c12` returned a half-inhibitory concentration (IC50) greater than 200 µM.

In the case of `COc1cccc(COC(=O)c2oc3cccc(OC4CCNCC4)c3c2C)c1`, the IC50 in assay [6] is 10 µM; in assay [4] it was 2.7 µM; in assay [1], 45 µM.

Take `Cc1c(C(=O)CCc2ccccc2)oc2cccc(OC3CCNCC3)c12`: the Ratio IC50 in assay [3] is greater than 20. Besides, a half-maximal effect with Plasmodium falciparum (EC50) was put at 4 µM.

On to `Cc1c(C(=O)/C=C/c2ccccc2)oc2cccc(OC3CCNCC3)c12`, for which, in assay [3], the Ratio IC50 is 14. Further, the EC50 with Plasmodium falciparum is 2.5 µM. This molecule returned an IC50 in assay [2] of 3.5 µM.

Take `Cc1c(C(=O)OCCc2ccccc2)oc2cccc(OC3CCNCC3)c12`: in assay [2], 4.1 µM corresponded to half-maximal inhibition (IC50).

These data come from ChEMBL document CHEMBL2169879, “Design and synthesis of inhibitors of Plasmodium falciparum N-myristoyltransferase, a promising target for antimalarial drug discovery” (J Med Chem, 2012).
